What was measured:
Type in all cases: functional
Melanoma cell line = experiment: Cytotoxicity against human Melanoma cells incubated for 48 hrs by SRB assay
In short: (§1)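 NCI-60 five-concentration screen: lines seeded 5×10^3–4×10^4 cells/well depending on line; compound diluted in fresh medium at scalar concentrations 0–100 or 0–1000 μM; 48 h exposure, in situ fixation, sulforhodamine B protein staining, optical density read; GI50, TGI and LC50 per NCI procedures; panel mean = mean graph midpoint.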

Prostatic carcinoma cell = experiment: Cytotoxicity against human Prostate carcinoma cells incubated for 48 hrs by SRB assay; in short: as §1
NSCLC = experiment: Cytotoxicity against human NSCLC cells incubated for 48 hrs by SRB assay; in short: as §1

Compound	LC50 (Melanoma cell line)	LC50 (Prostatic carcinoma cell)	LC50 (NSCLC)
COc1ccc2c(c1)/C(=C\c1ccc3ccc4ccc(/C=C5/C(=O)N(C)c6ccc(OC)cc65)nc4c3n1)C(=O)N2C	30.2 µM	56.2 µM	85.1 µM
COc1cc2c(cc1C)NC(=O)/C2=C/c1ccc2ccc3ccc(/C=C4/C(=O)Nc5cc(C)c(OC)cc54)nc3c2n1	55 µM	–	52.5 µM
CC(C)(C)c1cc(/C=C2/C(=O)Nc3ccc(F)cc32)c(O)c(/C=C2/C(=O)Nc3ccc(F)cc32)c1	33.9 µM	4.74 µM	47.9 µM
CC(C)(C)c1cc(/C=C2/C(=O)Nc3cccc(F)c32)c(O)c(/C=C2/C(=O)Nc3cccc(F)c32)c1	13.2 µM	36.3 µM	15.8 µM
O=C1Nc2cc(Cl)ccc2/C1=C\c1cccc(/C=C2/C(=O)Nc3cc(Cl)ccc32)c1	19.5 µM	28.2 µM	45.7 µM
COc1ccc2c(c1)/C(=C\c1cc(C(C)(C)C)cc(/C=C3/C(=O)N(C)c4ccc(OC)cc43)c1O)C(=O)N2C	9.55 µM	67.6 µM	31.6 µM
O=C1Nc2ccc(Cl)cc2/C1=C\c1ccc2ccc3ccc(/C=C4/C(=O)Nc5ccc(Cl)cc54)nc3c2n1	51.3 µM	–	52.5 µM
COc1cc2c(c(OC)c1OC)C(=Cc1cc(C(C)(C)C)cc(/C=C3\C(=O)Nc4cc(OC)c(OC)c(OC)c43)c1O)C(=O)N2	8.13 µM	12.6 µM	14.8 µM
COc1cc2c(/C=C3/C(=O)N(C)c4cc5c(cc43)/C(=C\c3c(Cl)[nH]c4cc(C)c(OC)cc34)C(=O)N5C)c(Cl)[nH]c2cc1C	22.4 µM	20.4 µM	51.3 µM
COc1ccc2[nH]c(Cl)c(/C=C3/C(=O)N(C)c4cc5c(cc43)/C(=C\c3c(Cl)[nH]c4ccc(OC)cc34)C(=O)N5C)c2c1	12.9 µM	7.94 µM	24.6 µM
CC(C)(C)c1cc(/C=C2/C(=O)Nc3cc(Cl)ccc32)c(O)c(/C=C2/C(=O)Nc3cc(Cl)ccc32)c1	30.9 µM	38 µM	47.9 µM
O=C1Nc2cccc(F)c2/C1=C\c1cccc(/C=C2/C(=O)Nc3cccc(F)c32)c1	9.33 µM	18.6 µM	33.1 µM
Cc1cc2c(cc1O)/C(=C\c1cc(C(C)(C)C)cc(C=O)c1O)C(=O)N2	37.1 µM	57.5 µM	51.3 µM
